Screening results (PubChem)
Only some compounds are listed: those with a hit (about 2.4% of all), similar ones and a draw of the others.
VIM-2 inhibitor: blocks Pseudomonas aeruginosa VIM-2 metallo-beta-lactamase | purified VIM-2, nitrocefin hydrolysis, epi-absorbance fluorescence | inhibition, % at 5.6 µM | 290,000 compounds, 0.89% hits | AID 1527;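 active means inhibition above the mean of all tested compounds plus 3 SD, cutoff set per screening run, cut at about 7.5% in these data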;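 further: red hydrolysis product quenches plate fluorescence so inhibitors raise well fluorescence; 0% = enzyme with DMSO and 100% = DMSO without enzyme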
IMP-1 inh-1: inhibitors of Pseudomonas aeruginosa IMP-1 metallo-beta-lactamase; purified IMP-1, nitrocefin hydrolysis, epi-absorbance fluorescence; 290,000 compounds, 0.45% hits; inhibition, % at 5.6 µM; AID 1556;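 active means inhibition above the mean plus 3 SD of all compounds in the same screening run, cut at about 4.5% in these data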;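 further: 0% = IMP-1 with DMSO and 100% = DMSO wells lacking enzyme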
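Test system: recombinant IMP-1 enzyme, purified / Medium: HEPES buffer pH 7.1 with ZnSO4 and Brij 35 / Doses: single dose, 5.6 µM / Times: 25 °C, 15 min preincubation, 25 min reaction / Detection: Epi-absorbance via hydrolysed-nitrocefin quenching of white-plate fluorescence, 480/530 nm, EDTA stop / Evaluation: percent inhibition from optical density relative to buffer-blank wells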
M18AAP inhibitor: PfM18AAP enzyme inhibition. recombinant PfM18AAP, H-Glu-NHMec fluorogenic cleavage. inhibition, % at 7.35 µM. 290,000 compounds, 1.2% hits. AID 1822;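 active means inhibition above the campaign mean inhibition over all tested compounds plus 3 SD, cut at about 28% in these data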;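 further: 0% = plate median of test compound wells and 100% = 2 mM ZnCl2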
HGIII-sPLA2 inh: Inhibits HGIII-sPLA2 liposome hydrolysis, primary screen; inhibition, % at 12.2 µM; QFRET BODIPY PC-A2 liposome hydrolysis, fluorescence; 370,000 compounds, 0.56% hits;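 active means inhibition above mean plus 3 SD of compounds lying within the high and low control bounds, cut at about 19% in these data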;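 further: 0% = median of test compound wells and 100% = no enzyme DMSO wells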
Target sequence (Q9NZ20 whole entry, looked up): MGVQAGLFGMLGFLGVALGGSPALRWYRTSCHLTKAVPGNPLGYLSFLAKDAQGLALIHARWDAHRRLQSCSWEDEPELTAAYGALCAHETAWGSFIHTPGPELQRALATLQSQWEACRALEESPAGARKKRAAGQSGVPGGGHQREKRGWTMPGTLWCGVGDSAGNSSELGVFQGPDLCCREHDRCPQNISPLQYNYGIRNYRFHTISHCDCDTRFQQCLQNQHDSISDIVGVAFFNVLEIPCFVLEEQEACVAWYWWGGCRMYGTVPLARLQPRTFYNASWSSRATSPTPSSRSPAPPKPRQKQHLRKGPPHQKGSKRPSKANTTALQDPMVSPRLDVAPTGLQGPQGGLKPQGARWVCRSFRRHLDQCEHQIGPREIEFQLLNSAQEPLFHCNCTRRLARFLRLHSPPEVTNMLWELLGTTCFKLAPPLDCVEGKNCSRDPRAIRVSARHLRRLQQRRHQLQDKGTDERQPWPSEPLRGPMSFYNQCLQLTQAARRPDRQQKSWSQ
IMP-1 inh-2: selectivity counter-screen for VIM-2 inhibitors: IMP-1 metallo-beta-lactamase inhibitors. shares compounds with VIM-2 inhibitor. purified IMP-1, nitrocefin hydrolysis, epi-absorbance fluorescence. inhibition, % at 5.6 µM. 1,300 tested, under 10 active; call rule not given here;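 further: 0% = enzyme with vehicle and 100% = vehicle without enzyme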
VIM-2 FRET ctr: inhibits VIM-2 in FRET assay to exclude epi-absorbance artifacts | shares compounds with VIM-2 inhibitor | purified VIM-2, CCF2 FRET substrate hydrolysis | inhibition, % at 5.6 µM | 1,300 compounds, 23% hits;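 active means inhibition above the mean of all tested compounds plus 3 SD, cut at about 19% in these data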;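 further: 0% = VIM-2 plus DMSO and 100% = no enzyme wells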
TEM-1 inh: selectivity counter-screen for VIM-2 inhibitors: E. coli TEM-1 inhibitors. shares compounds with VIM-2 inhibitor. Purified TEM-1, nitrocefin hydrolysis, epi-absorbance fluorescence. inhibition, % at 5.6 µM. 1,300 compounds, 3% hits. AID 1866;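 active means inhibition above that campaign's mean inhibition plus 3 SD, cut at about 0.46% in these data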;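 further: 0% = TEM-1 with DMSO and 100% = TEM-1 with 100 µM potassium clavulanate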
VIM-2 confirm 2: confirmation of P. aeruginosa VIM-2 metallo-beta-lactamase inhibitors | AID 2187 | purified VIM-2, nitrocefin hydrolysis, epi-absorbance | inhibition, % at 5.6 µM | 1,300 compounds, 96% hits | shares compounds with VIM-2 inhibitor;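 active means inhibition of the VIM-2 beta-lactamase enzyme above about 11% from the earlier first-round screen, limit read from the data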;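 further: 0% = VIM-2 with DMSO and 100% = buffer wells without enzyme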
* marks the source's active call; other numbers are inactive results; x = no result shown.

SMILES	VIM-2 inhibitor	IMP-1 inh-1	M18AAP inhibitor	HGIII-sPLA2 inh	IMP-1 inh-2	VIM-2 FRET ctr	TEM-1 inh	VIM-2 confirm 2
CCCCCCCCN1C(=O)[C@@H](CC(=O)NCc2cccc3ccccc23)C[C@@]2(C(=O)OC)C1=C[C@H](COCc1ccccc1)O[C@@H]2C	x	x	x	-21	x	x	x	x
CCOc1cccc2cc(-c3cn4cc(C)ccc4n3)c(=O)oc12	-2	-3	-9	-1	x	x	x	x
S=c1[nH]nc(-c2ccc3ncccc3c2)n1-c1ccc2c(c1)OCCO2	27*	-1	27	13	-2	52*	-6	33*
CCOc1ccc2[nH]c3c(NCCOC)ncnc3c2c1	-1	-3	3	-4	x	x	x	x
CN(CCOC(=O)c1cc2ccccc2o1)C1CN(Cc2cn(Cc3ccccc3Cl)nn2)S(=O)(=O)C1 (stereo not given)	x	x	x	-5	x	x	x	x
Clc1ccc(/C=N/N2CCCCC2)cc1	-2	-3	-2	17	x	x	x	x
Nc1nccc(-c2ccc(-n3cnc4ccccc43)cc2)n1	18*	-4	-4	-4	-4	-6	-6	39*
COc1cc(/C=N/n2cnn(Cc3ccccc3Cl)c2=S)cc(OC)c1OC	-3	-4	18	2	x	x	x	x
CC1CC(C)(C)NC(=S)N1CCC(=O)N1c2ccccc2CC1C (stereo not given)	-4	-4	-1	14	x	x	x	x
CCN(CC)S(=O)(=O)c1ccc(C(=O)NCc2ccc3[nH]c4c(c3c2)CCCC4)cc1	14*	0	9	-36	0	28*	-4	20*
COc1ccccc1Nc1nc(N)nc(CCl)n1	-2	-1	5	2	x	x	x	x
NS(=O)(=O)c1ccc(CCNC(=O)COc2ccc3c4c(c(=O)oc3c2)CCC4)cc1	19*	-3	-2	4	-3	-4	-8	28*
Cc1cc(OCC(=O)NC2CCN(Cc3ccccc3)CC2)c2c(C)c(C)c(=O)oc2c1	34*	-4	-1	x	-2	0	-3	48*
O=C(NCCOc1ccccc1Cl)c1ccc2c(c1)S(=O)(=O)c1cc(Cl)ccc1C2=O	x	x	x	12	x	x	x	x
Cc1ccc(Nc2cc(C(=O)NCCCN3CCOCC3)c3ccccc3n2)cc1C	0	0	2	-14	x	x	x	x
CCN(CC)C(=O)c1cccc(-c2csc(C(O)c3cccc(OC)c3)n2)c1 (stereo not given)	x	x	x	-10	x	x	x	x
Cc1cc(NCCCn2ccnc2)n2ncc(-c3ccccc3)c2n1	57*	-2	-4	x	-1	-14	1.4*	73*
COC(=O)CN=Cc1c(C)[nH]n(-c2ccccc2)c1=O	-3	-4	-16	1	x	x	x	x
Cc1cccc(NC(=O)COc2ccc(-c3nn(C)c(=O)c4ccccc34)cc2)c1	16*	-2	-3	-16	-3	0	-7	18*
CCCNC(=O)COc1ccc(-c2nn(C)c(=O)c3ccccc23)cc1	13*	-1	-3	1	-2	-1	-3	20*
Cc1c(OCC(=O)NCc2ccncc2)ccc2c3c(c(=O)oc12)CCC3	50*	-6	6	4	-2	-5	-13	57*
CCn1c(-c2cc(Cl)ccc2OC)n[nH]c1=S	-1	0	15	14	x	x	x	x
CCOC(=O)c1c(C)n(-c2ccc(C)cc2)c2ccc(OCC(O)CN3CCN(C)CC3)cc12 (stereo not given)	15*	-1	-3	-7	-3	-1	-6	26*
CN1CCN(c2ccc(NC(=O)c3ccc4ccccc4c3)cc2)CC1	25*	-1	-2	6	-1	-1	-6	34*
CN(Cc1ccco1)C(=O)CC[C@H]1O[C@@H](n2ccc(=O)[nH]c2=O)[C@H](O)[C@@H]1O	x	x	x	-4	x	x	x	x
c1ccc(-c2nc(NCCCn3ccnc3)c3ccccc3n2)cc1	22*	-3	-13	-25	-2	-16	-1	36*
Cc1ccc(S(=O)(=O)n2[nH]c(=O)cc2NC(=O)c2cccs2)cc1	70*	0	-8	x	-4	91*	-6	84*
O=C(NC(=S)Nc1ccccc1N1CCCC1)c1ccccc1[N+](=O)[O-]	-3	-5	1	4	x	x	x	x
COC(=O)[C@]12C[C@H](CC(=O)NCc3ccccc3)C(=O)N(Cc3ccco3)C1=C[C@H](COCc1ccccc1)O[C@@H]2C	x	x	x	-11	x	x	x	x
